# CHT block = human CHT choline transport inhibition; CHT-expressing cells, membrane potential dye, choline response; active compounds read low; 0.86% of 310,000 active; B-score at 10 µM; Q9GZV3;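 active = B-score over 3 SD under the library average, and starting fluorescence ratio not unusually high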;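 also: choline stimulus applied at its EC90 after an EC20 pre-addition; B-score computed on integrated fluorescence ratio after choline addition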
# CHT PAM = allosterically activates the human high affinity choline transporter; CHT-expressing cells, membrane potential dye, choline EC20; active compounds read high; LV-AA mutant CHT in HEK293 cells; 0.49% of 310,000 active; Q9GZV3; B-score at 10 µM; AID 488977;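 active = initial fluorescence not abnormally high and integrated response B-score, plate-corrected, over 3 SD above library mean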
# proCasp3 act = activates human procaspase-3; P42574; recombinant procaspase-3 D3A, Ac-DEVD-pNA absorbance 405 nm; activation, % at 8.5 µM; 0.11% of 330,000 active; AID 463141;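 active = activation above the mean of all tested compounds plus 3 SD, cut at about 21% in these data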;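 also: 0% = DMSO alone and 100% = DMSO wells spiked with extra 5 µM PC-3 D3A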
# Target sequence (P42574 whole entry D9A/D28A/D175A): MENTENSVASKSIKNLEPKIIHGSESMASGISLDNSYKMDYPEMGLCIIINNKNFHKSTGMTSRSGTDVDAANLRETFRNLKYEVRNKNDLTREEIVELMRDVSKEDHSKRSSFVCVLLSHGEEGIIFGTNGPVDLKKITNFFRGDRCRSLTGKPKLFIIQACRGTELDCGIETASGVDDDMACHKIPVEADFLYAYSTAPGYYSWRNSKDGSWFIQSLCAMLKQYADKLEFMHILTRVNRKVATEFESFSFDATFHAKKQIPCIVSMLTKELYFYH
#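 Assay system: Procaspase-3 D3A mutant, all three cleavage aspartates alanine. Buffer or medium: Zinc-free HEPES saline buffer with Triton X-100. Times: 1 h compound preincubation, 2 h substrate hydrolysis at 25 °C. Measured by: 405 nm absorbance of p-nitroaniline, reads at 0 and 120 min. Read-out basis: percent activation relative to control range. Replicates: singlicate.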
# procasp7 counter = counter-screen: procaspase-7 (human) activation. P55210. recombinant procaspase-7, Ac-DEVD-pNA absorbance 405 nm; D23A/D198A/D206A triple mutant, cannot self-cleave; scale: DMSO 0, 5 µM enzyme 100. activation, % at 8.5 µM. 0.093% of 330,000 active;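 active = percent activation above the screen-wide mean plus 3 SD, cut at about 25% in these data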
# Target sequence (P55210 whole entry D23A/D198A/D206A): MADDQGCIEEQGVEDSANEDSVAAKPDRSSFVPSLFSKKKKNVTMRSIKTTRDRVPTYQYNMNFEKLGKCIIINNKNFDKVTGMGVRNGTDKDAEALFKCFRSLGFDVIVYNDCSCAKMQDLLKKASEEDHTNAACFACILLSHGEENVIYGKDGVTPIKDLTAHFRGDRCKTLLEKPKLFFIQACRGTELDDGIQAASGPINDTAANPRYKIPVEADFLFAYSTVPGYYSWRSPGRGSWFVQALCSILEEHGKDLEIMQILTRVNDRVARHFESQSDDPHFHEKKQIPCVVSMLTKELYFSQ
#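 System: Uncleavable procaspase-7 mutant enzyme; Amount: 2 µM procaspase-7 mutant as dispensed; Schedule: 1 h compound preincubation, 2 h substrate cleavage, 25 °C; Measured by: 405 nm absorbance of p-nitroaniline; Evaluation: percent activation from buffer-corrected 0–120 min absorbance change; Control set: low DMSO alone, high DMSO plus 5 µM PC-7.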
# CHT activ conf = human CHT activation, confirmatory screen. shares compounds with CHT PAM. CHT-expressing cells, membrane potential dye fluorescence (FDSS); % of choline EC20–EC90 response window; HEK293 expressing CHT LV-AA mutant; choline added at its EC20. activation, % at 10 µM. 91% of 2,500 active. AID 504833;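 active = primary screen active, with duplicate mean activation above negative control mean plus 3 SD, cut at about 11% in these data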
# HEK293 MP dye = counter-screen for CHT activators: effect in parental HEK293 cells. ratio readout change at 10 µM, hits read low. 62% of 2,500 active. shares compounds with CHT PAM. membrane potential dye fluorescence (FDSS); measured after EC20 choline addition;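 active = duplicate-averaged ratio beyond 3 SD from buffer wells, up or down, though filed actives are nearly all decreases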
# Numbers without * were called inactive; i = inactive; . = no result shown; ! = not active in a repeat. In the library only some 1.3% were active in any assay of this set; here they are far more common.
SMILES,CHT block,CHT PAM,proCasp3 act,procasp7 counter,CHT activ conf,HEK293 MP dye
Cc1cccn2c(=O)c3cc(C(=O)N4COCC4(C)C)sc3nc12,i,i,-3,1,35*,-30*
CC(C)CN(C(=O)C(C)N1C(=O)c2ccccc2C1=O)c1c(N)n(Cc2ccccc2)c(=O)[nH]c1=O (stereo not given),i,i,7,4,.,.
O=C(NC1CCSc2ccccc21)c1cc([N+](=O)[O-])ccc1N1CCOCC1 (stereo not given),i,6.4*,0,4,6,i
O=c1oc2ccccc2c2c1ncn2CCN1CCOCC1,i,i,7,16,.,.
CCC(=O)NCCc1nc2cc(NC(=O)c3cccc([N+](=O)[O-])c3)ccc2n1C,i,i,.,.,32*,-26*
c1ccc(N2CCN(c3nc(NCc4ccco4)c4ccccc4n3)CC2)cc1,i,i,6,-3,.,.
Cc1ccc2c(c1)S/C(=C/c1ccc[n+](C)c1)N2CCO,i,7*,2,-15,34*,-49*
COc1ccccc1CN1CCC(CNS(=O)(=O)c2cc(-c3cc(C)no3)ccc2OC)CC1,i,i,2,0,.,.
CC[n+]1ccc(C)c2cc(SC(F)(F)F)ccc21,i,6.9*,1,4,33*,-52*
O=C(Nc1cccc(Cl)c1)c1ccc(S(=O)(=O)NCC2CCCO2)cc1 (stereo not given),i,i,3,4,.,.
c1cc2c3c(cccc3c1)C(N1CCCCCC1)=N2,i,i,-5,-5,50*,-57*
Cc1ccc(S(=O)(=O)Nc2nncs2)cc1,i,9.5*,8,-7,-3,i
COc1cccc(CNC(=O)CCC2CCCN(c3cc(C)nc(N(C)C)n3)C2)c1 (stereo not given),i,i,0,2,48*,-40*
COc1ccc2nc(N3CCOCC3)cc(C)c2c1,i,8.4*,0,-6,58*,-57*
CC(=O)Nc1ccc(NC(=O)c2ccc(COc3ccc(C)cc3)o2)cc1,i,i,3,11,.,.
CC(=O)c1cc2c(ccc3ccccc32)oc1=O,i,i,.,.,.,.
COc1ccccc1-n1c(-c2ccccc2)c[n+]2c1CCc1ccccc1-2,i,11*!,0,-6,32*,i
Cc1csc(NC(=O)C(C)N2C(=O)c3ccccc3S2(=O)=O)n1 (stereo not given),i,i,13,1,11*,i
COc1ccc(OC(=O)COc2ccc(Cl)cc2)cc1,i,i,4,10,.,.
O=C(NCCN1CCOCC1)c1ccccc1OCc1ccccc1,.,.,7,8,.,.
O=C(NNC(=S)Nc1ccc(Cl)cc1)c1cccs1,i,i,-2,-9,.,.
O=C(c1cc([N+](=O)[O-])ccc1N1CCOCC1)N1CCN(c2ccccc2)CC1,i,12*,-3,5,48*,i
COc1ccc(-c2nnc3ccc(SCC(=O)N4CCCCC4)nn23)cc1OC,i,i,9,2,20*,i
CCCCCN(C(=O)CCC(=O)OCC(=O)c1ccc(CCC)cc1)c1c(N)n(CCCC)c(=O)[nH]c1=O,i,i,-6,0,.,.
COc1ccc2c(C#CCCO)c(-c3ccc(S(C)(=O)=O)cc3)sc2c1,.,.,-2,6,.,.
SMILES,CHT block,CHT PAM,proCasp3 act,procasp7 counter,CHT activ conf,HEK293 MP dye
CCCCn1cnc2cc(NCc3ccncc3)ccc21,i,i,-3,7,43*,-43*
O=C(CCCC(=O)c1ccccc1)NCc1ccccc1,i,i,4,4,.,.
CCN1CCN(c2cc3c(cc2F)c(=O)c(S(=O)(=O)c2ccccc2)cn3C)CC1,i,8.4*,4,11,77*,-99*
COc1ccc(-c2csc3nc(C)nc(N4CCC(C)CC4)c23)cc1OC,i,i,10,-4,47*,i
Cc1ccc(CNC(=O)CC(C)S(=O)(=O)c2ccc3c(c2)NC(=O)CS3)o1 (stereo not given),i,i,-5,-5,.,.
Cn1c(=O)c(=O)n(C)c2cc(N3CCOCC3)c(NS(=O)(=O)c3ccc(F)c(Cl)c3)cc21,i,6.6*,0,-12,49*,-51*
O=C(NCC(c1ccco1)N1CCCC1)c1ccccc1Sc1ccc(C(F)(F)F)cc1[N+](=O)[O-] (stereo not given),i,i,-2,3,26*,i
O=[N+]([O-])c1cc(Br)c2nsnc2c1N1CCOCC1,i,i,6,-4,.,.
COc1cc(OC)c2nc(C)c3c(c2c1)N(c1ccc(O)cc1)CC3,i,6.4*,2,21,34*,-42*
COc1ccc(C(O)Cc2nccn2C)cc1 (stereo not given),i,i,0,-1,.,.
c1ccc(-c2ccccc2OCCCN2CCCC2)cc1,i,i,3,-8,2,i
CCC(=O)c1ccc2c(c1)N(CCCN(C)C)c1ccccc1S2,i,9.1*,1,5,29*,-45*
COc1ccccc1CN(C)C(=O)C(c1ccccc1)c1ccccc1,i,11*,2,12,30*,i
Cc1nn2c(NCCCN(C)C)c3c(nc2c1-c1ccccc1)CCC3,i,8.2*,0,7,45*,-57*
O=C(Nc1cccc(Cl)c1Cl)C1CCCC1,i,i,-3,-5,.,.
CCCCCn1c(CN2CCN(C)CC2)nc2c1c(=O)n(C)c(=O)n2C,i,i,6,1,46*,-36*
COc1ccc(N(CC(=O)NCCc2cccc(C)c2)S(=O)(=O)c2c(C)noc2C)cc1,i,i,4,-8,.,.
CCN(Cc1nc2cc(Cl)ccc2c(=O)[nH]1)C(=O)c1nn(C)c(=O)c2ccccc12,.,.,0,1,.,.
Cc1ccc2c(c1)c1c(n2CCc2ccc(C)nc2)CCN(C)C1,.,.,7,9,.,.
CCCn1c(SCC(=O)c2cc(C)n(C3CC3)c2C)n[nH]c1=O,.,.,2,-2,.,.
Cc1cc(C)c2c(c1)/C(=N\N=c1\sc3ccccc3n1C)C(=O)N2,i,i,4,-10,23*,i
C=CCn1c(SCCN2CCCCC2)nc2c1c(=O)[nH]c(=O)n2C,i,10*,7,2,64*,-63*
CN(CCO)S(=O)(=O)c1ccc2c(c1)C(=NNC(N)=O)c1cc(S(=O)(=O)N(C)CCO)ccc1-2,i,8.2*,-3,-8,42*,-43*
CCOC(=O)c1cc2c(=O)n3ccccc3nc2n(CC2CCCO2)c1=NC(=O)/C=C/c1ccccc1 (stereo not given),i,i,-9,-15,15*,i

# Source: PubChem BioAssay
